Source: ChEMBL document CHEMBL4052819 (2017)
In brackets after ≈: the same amount, converted by molar mass. Non-standard residues stand in square brackets, D forms with d. Residues, ends and D or L forms follow the SMILES beside them. *: point of attachment. Heptanoyl = CCCCCCC(=O)*; Octanoyl = CCCCCCCC(=O)*; Dab = NCC[C@H](N)C(=O)O; Cbz = O=C(OCc1ccccc1)*; Hexanoyl = CCCCCC(=O)*; Bz = O=C(c1ccccc1)*

Experiments:
Acinetobacter baumannii [1] = test: Bactericidal activity against Acinetobacter baumannii ATCC 19606; format: functional; conditions: ATCC 19606 = CIP 70.34 = JCM 6841, read-out: MBC99.9
Summary of the method: (§1)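 MBC from MIC plates at end point: 50 μL from each well with no visible growth plated on tryptic soy agar and counted. MBC taken as lowest concentration giving ≥99.9% fall in viable count relative to initial inoculum. Three independent experiments, one replicate each.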

Enterococcus faecium [2] = test: Bactericidal activity against Enterococcus faecium ATCC 19434; format: functional; conditions: read-out: MBC99.9; summary of the method: as §1
Acinetobacter baumannii [3] = test: Antibacterial activity against Acinetobacter baumannii ATCC 19606 after 18 to 20 hrs by broth microdilution method; format: functional; conditions: ATCC 19606 = CIP 70.34 = JCM 6841
Staphylococcus aureus [4] = test: Bactericidal activity against methicillin-resistant Staphylococcus aureus ATCC 43300; format: functional; conditions: read-out: MBC99.9
Summary of the method: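 MBC taken at the end of the MIC test: 50 μL from each well without visible growth plated on tryptic soy agar. MBC = lowest concentration giving ≥99.9% reduction in viable cells relative to the initial inoculum. Three independent experiments, one replicate each.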

Escherichia coli [5] = test: Antibacterial activity against Escherichia coli ATCC 25922 after 18 to 20 hrs by broth microdilution method; format: functional
Summary of the method: (§2)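 Broth microdilution in tryptic soy broth: 2-fold dilutions mixed 1:1 with ~1.5 × 10^5 CFU/mL inoculum, final 0.5–32 μg/mL; 37 °C, 18–20 h. MIC taken as lowest concentration giving no visible growth. At least three independent experiments, one replicate each.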

Klebsiella pneumoniae [6] = test: Bactericidal activity against Klebsiella pneumoniae ATCC 13883; format: functional; conditions: read-out: MBC99.9; summary of the method: as §1
Escherichia coli [7] = test: Bactericidal activity against Escherichia coli ATCC 25922; format: functional; conditions: read-out: MBC99.9; summary of the method: as §1
Escherichia coli [8] = test: Antibacterial activity against Escherichia coli ATCC 25922 after 18 to 20 hrs in presence of 95% serum by broth microdilution method; format: functional
Summary of the method: (§3)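 Same microdilution with human serum as medium: compound 2-fold diluted in 100% serum, mixed 1:1 with 90% serum holding ~1.5 × 10^5 CFU/mL, giving 95% serum and final 0.5–64 μg/mL. MIC read as no visible growth after incubation as for the broth test.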

Staphylococcus aureus [9] = test: Antibacterial activity against Staphylococcus aureus ATCC 29213 after 18 to 20 hrs in presence of 95% serum by broth microdilution method; format: functional; summary of the method: as §3
Staphylococcus aureus [10] = test: Antibacterial activity against Staphylococcus aureus ATCC 29213 after 18 to 20 hrs by broth microdilution method; format: functional; summary of the method: as §2
Enterococcus faecium [11] = test: Antibacterial activity against Enterococcus faecium ATCC 19434 after 18 to 20 hrs by broth microdilution method; format: functional; summary of the method: as §2
Klebsiella pneumoniae [12] = test: Antibacterial activity against Klebsiella pneumoniae ATCC 13883 after 18 to 20 hrs by broth microdilution method; format: functional
Pseudomonas aeruginosa [13] = test: Antibacterial activity against Pseudomonas aeruginosa ATCC 27853 after 18 to 20 hrs by broth microdilution method; format: functional; summary of the method: as §2
Pseudomonas aeruginosa [14] = test: Bactericidal activity against Pseudomonas aeruginosa ATCC 27853; format: functional; conditions: read-out: MBC99.9; summary of the method: as §1
Staphylococcus aureus [15] = test: Antibacterial activity against methicillin-resistant Staphylococcus aureus ATCC 43300 after 18 to 20 hrs by broth microdilution method; format: functional
Summary of the method: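 Broth microdilution in tryptic soy broth: 2-fold dilutions mixed 1:1 with ~1.5 × 10^5 CFU/mL bacterial suspension in TSB, final 0.5–32 μg/mL, 37 °C for 18–20 h. MIC = lowest concentration with no visible growth. At least three independent experiments, one replicate each.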

Staphylococcus aureus [16] = test: Bactericidal activity against Staphylococcus aureus ATCC 29213; format: functional; conditions: read-out: MBC99.9; summary of the method: as §1
Acinetobacter baumannii [17] = test: Potentiation of rifampicin-mediated antibacterial activity against Acinetobacter baumannii ATCC 19606 assessed as rifampicin MIC at 2 ug/ml by checkerboard method (reference value: 16 ug/ml); format: functional; conditions: ATCC 19606 = CIP 70.34 = JCM 6841
Klebsiella pneumoniae [18] = test: Potentiation of rifampicin-mediated antibacterial activity against Klebsiella pneumoniae ATCC 13883 assessed as rifampicin MIC at 2 ug/ml by checkerboard method (reference value: 16 ug/ml); format: functional
Klebsiella pneumoniae [19] = test: Potentiation of rifampicin-mediated antibacterial activity against Klebsiella pneumoniae ATCC 13883 assessed as decrease in rifampicin MIC at 2 ug/ml by checkerboard method relative to control; format: functional
Acinetobacter baumannii [20] = test: Potentiation of rifampicin-mediated antibacterial activity against Acinetobacter baumannii ATCC 19606 assessed as decrease in rifampicin MIC at 4 ug/ml by checkerboard method relative to control; format: functional, ATCC 19606 = CIP 70.34 = JCM 6841

## CCCCCCC(=O)N[C@@H](CCN)C(=O)N[C@@H](Cc1ccccc1)C(=O)N[C@@H](CCN)C(=O)N[C@H](Cc1ccccc1)C(=O)N[C@@H](CC(C)C)C(=O)N[C@@H](CCN)C(=O)N[C@H](CC(C)C)C(=O)N[C@@H](CC(C)C)C(=O)N[C@@H](CO)C(N)=O (Heptanoyl-[Dab]F[Dab][dF]L[Dab][dL]LS-NH2)
Acinetobacter baumannii [1]
  MBC: 8 µg/mL (≈ 6.95 µM)
Enterococcus faecium [2]
  MBC: 32 µg/mL (≈ 27.8 µM)
Acinetobacter baumannii [3]
  MIC: 8 µg/mL (≈ 6.95 µM)
Staphylococcus aureus [4]
  MBC: 32 µg/mL (≈ 27.8 µM)
Escherichia coli [5]
  MIC: 1 to 4 µg/mL (≈ 0.869 to 3.48 µM)
Klebsiella pneumoniae [6]
  MBC: 8 µg/mL (≈ 6.95 µM)
Escherichia coli [7]
  MBC: 32 µg/mL (≈ 27.8 µM)
Escherichia coli [8]
  MIC: 32 µg/mL
Staphylococcus aureus [9]
  MIC: 64 µg/mL
Staphylococcus aureus [10]
  MIC: 16 to 32 µg/mL (≈ 13.9 to 27.8 µM)
Enterococcus faecium [11]
  MIC: 16 µg/mL (≈ 13.9 µM)
Klebsiella pneumoniae [12]
  MIC: 4 µg/mL (≈ 3.48 µM)
Pseudomonas aeruginosa [13]
  MIC: 2 to 4 µg/mL (≈ 1.74 to 3.48 µM)
Pseudomonas aeruginosa [14]
  MBC: 8 to 16 µg/mL (≈ 6.95 to 13.9 µM)
Staphylococcus aureus [15]
  MIC: 16 to 32 µg/mL (≈ 13.9 to 27.8 µM)
Staphylococcus aureus [16]
  MBC: 16 to 32 µg/mL (≈ 13.9 to 27.8 µM)

## CC[C@H](C)[C@H](NC(=O)[C@H](CCN)NC(=O)c1ccccc1)C(=O)N[C@@H](CCN)C(=O)N[C@H](Cc1ccccc1)C(=O)N[C@@H](CC(C)C)C(=O)N[C@@H](CCN)C(=O)N[C@@H](C(=O)N[C@@H](CC(C)C)C(=O)N[C@@H](CO)C(N)=O)C(C)C (Bz-[Dab]I[Dab][dF]L[Dab][dV]LS-NH2)
Acinetobacter baumannii [17]
  MIC: 0.0312 µg/mL
Acinetobacter baumannii [3]
  MIC: > 32 µg/mL
Klebsiella pneumoniae [18]
  MIC: 0.0078 µg/mL
Escherichia coli [5]
  MIC: 16 to 32 µg/mL (≈ 14.6 to 29.2 µM)
Klebsiella pneumoniae [19]
  fold change (FC): 4096 - 8192
Acinetobacter baumannii [20]
  fold change (FC): 2048 - 4096
Staphylococcus aureus [10]
  MIC: > 32 µg/mL
Enterococcus faecium [11]
  MIC: > 32 µg/mL
Klebsiella pneumoniae [12]
  MIC: > 32 µg/mL
Pseudomonas aeruginosa [13]
  MIC: 8 to 32 µg/mL (≈ 7.31 to 29.2 µM)
Staphylococcus aureus [15]
  MIC: > 32 µg/mL

## CCCCCCCC(=O)N[C@@H](CCN)C(=O)N[C@@H](CCN)C(=O)N[C@@H](CCN)C(=O)N[C@H](Cc1ccccc1)C(=O)N[C@@H](CC(C)C)C(=O)N[C@@H](CCN)C(=O)N[C@@H](C(=O)N[C@@H](CC(C)C)C(=O)N[C@@H](CCN)C(N)=O)C(C)C (Octanoyl-[Dab][Dab][Dab][dF]L[Dab][dV]L[Dab]-NH2)
Acinetobacter baumannii [17]
  MIC: 0.0312 to 0.0625 µg/mL
Acinetobacter baumannii [3]
  MIC: > 32 µg/mL
Klebsiella pneumoniae [18]
  MIC: 0.0625 to 0.125 µg/mL
Escherichia coli [5]
  MIC: > 32 µg/mL
Klebsiella pneumoniae [19]
  fold change (FC): 256
Acinetobacter baumannii [20]
  fold change (FC): 256 - 512
Staphylococcus aureus [10]
  MIC: ≥ 32 µg/mL
Enterococcus faecium [11]
  MIC: > 32 µg/mL
Klebsiella pneumoniae [12]
  MIC: > 32 µg/mL
Pseudomonas aeruginosa [13]
  MIC: 16 to 32 µg/mL (≈ 14.3 to 28.7 µM)
Staphylococcus aureus [15]
  MIC: > 32 µg/mL

## CCCCCC(=O)N[C@@H](CCN)C(=O)N[C@H](C(=O)N[C@@H](CCN)C(=O)N[C@H](Cc1ccccc1)C(=O)N[C@@H](CC(C)C)C(=O)N[C@@H](CCN)C(=O)N[C@@H](C(=O)N[C@@H](CC(C)C)C(=O)N[C@@H](CO)C(N)=O)C(C)C)[C@@H](C)CC (Hexanoyl-[Dab]I[Dab][dF]L[Dab][dV]LS-NH2)
Acinetobacter baumannii [17]
  MIC: 0.0078 to 0.0156 µg/mL
Acinetobacter baumannii [3]
  MIC: > 32 µg/mL
Klebsiella pneumoniae [18]
  MIC: 0.0039 µg/mL
Escherichia coli [5]
  MIC: 8 to 16 µg/mL (≈ 7.35 to 14.7 µM)
Klebsiella pneumoniae [19]
  fold change (FC): 8192
Acinetobacter baumannii [20]
  fold change (FC): 4096 - 8192
Staphylococcus aureus [10]
  MIC: > 32 µg/mL
Enterococcus faecium [11]
  MIC: > 32 µg/mL
Klebsiella pneumoniae [12]
  MIC: ≥ 32 µg/mL
Pseudomonas aeruginosa [13]
  MIC: 8 to 16 µg/mL (≈ 7.35 to 14.7 µM)
Staphylococcus aureus [15]
  MIC: > 32 µg/mL

## CC[C@H](C)[C@H](NC(=O)[C@H](CCN)NC(=O)OCc1ccccc1)C(=O)N[C@@H](CCN)C(=O)N[C@H](Cc1ccccc1)C(=O)N[C@@H](CC(C)C)C(=O)N[C@@H](CCN)C(=O)N[C@@H](C(=O)N[C@@H](CC(C)C)C(=O)N[C@@H](CO)C(N)=O)C(C)C (Cbz-[Dab]I[Dab][dF]L[Dab][dV]LS-NH2)
Acinetobacter baumannii [17]
  MIC: 0.0019 to 0.0039 µg/mL
Acinetobacter baumannii [3]
  MIC: 16 µg/mL (≈ 14.2 µM)
Klebsiella pneumoniae [18]
  MIC: 0.0039 µg/mL
Escherichia coli [5]
  MIC: 8 to 16 µg/mL (≈ 7.11 to 14.2 µM)
Klebsiella pneumoniae [19]
  fold change (FC): 4096 - 8192
Acinetobacter baumannii [20]
  fold change (FC): >=8192
Staphylococcus aureus [10]
  MIC: > 32 µg/mL
Enterococcus faecium [11]
  MIC: > 32 µg/mL
Klebsiella pneumoniae [12]
  MIC: > 32 µg/mL
Pseudomonas aeruginosa [13]
  MIC: 16 µg/mL (≈ 14.2 µM)
Staphylococcus aureus [15]
  MIC: > 32 µg/mL
